Laboratory results as given in ChEMBL document CHEMBL4387722.

Tests used:
[1] = target: T1, Phosphotyrosine protein phosphatase (Mycobacterium tuberculosis, UniProt A0A045ISB3); assay: Inhibition of Mycobacterium tuberculosis His-tagged PtpB expressed in Escherichia coli Rosetta 2 (DE3) using pNPP as substrate after 30 mins by spectrophotometric method
T1 sequence (A0A045ISB3 whole entry): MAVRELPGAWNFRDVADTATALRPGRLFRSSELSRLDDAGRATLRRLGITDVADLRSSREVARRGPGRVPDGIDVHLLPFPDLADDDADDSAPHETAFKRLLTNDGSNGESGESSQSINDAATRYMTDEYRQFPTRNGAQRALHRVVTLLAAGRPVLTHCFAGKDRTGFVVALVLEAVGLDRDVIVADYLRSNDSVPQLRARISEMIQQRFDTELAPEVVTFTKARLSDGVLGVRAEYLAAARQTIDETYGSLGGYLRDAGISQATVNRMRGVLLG

[2] = target: T2, Tyrosine-protein phosphatase non-receptor type 1 (Homo sapiens, UniProt P18031); assay: Inhibition of human PTPN1 expressed in Escherichia coli Rosetta 2 (DE3) using pNPP as substrate after 45 mins by spectrophotometric method
T2 sequence (P18031 whole entry): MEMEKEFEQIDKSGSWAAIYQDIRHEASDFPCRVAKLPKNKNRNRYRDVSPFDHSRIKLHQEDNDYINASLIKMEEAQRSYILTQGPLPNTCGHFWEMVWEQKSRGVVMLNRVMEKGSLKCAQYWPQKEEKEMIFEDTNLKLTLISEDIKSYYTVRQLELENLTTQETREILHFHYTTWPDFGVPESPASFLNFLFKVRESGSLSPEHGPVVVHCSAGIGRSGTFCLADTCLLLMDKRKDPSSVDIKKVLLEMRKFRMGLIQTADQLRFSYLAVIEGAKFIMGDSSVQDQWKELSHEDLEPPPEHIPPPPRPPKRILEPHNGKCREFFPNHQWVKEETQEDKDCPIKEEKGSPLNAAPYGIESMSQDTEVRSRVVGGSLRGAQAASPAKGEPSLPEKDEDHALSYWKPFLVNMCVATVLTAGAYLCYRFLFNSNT

[3] = target: T3, Tyrosine-protein phosphatase non-receptor type 2 (Homo sapiens, UniProt P17706); assay: Inhibition of human PTPN2 expressed in Escherichia coli Rosetta 2 (DE3) using pNPP as substrate after 45 mins by spectrophotometric method
T3 sequence (P17706 whole entry): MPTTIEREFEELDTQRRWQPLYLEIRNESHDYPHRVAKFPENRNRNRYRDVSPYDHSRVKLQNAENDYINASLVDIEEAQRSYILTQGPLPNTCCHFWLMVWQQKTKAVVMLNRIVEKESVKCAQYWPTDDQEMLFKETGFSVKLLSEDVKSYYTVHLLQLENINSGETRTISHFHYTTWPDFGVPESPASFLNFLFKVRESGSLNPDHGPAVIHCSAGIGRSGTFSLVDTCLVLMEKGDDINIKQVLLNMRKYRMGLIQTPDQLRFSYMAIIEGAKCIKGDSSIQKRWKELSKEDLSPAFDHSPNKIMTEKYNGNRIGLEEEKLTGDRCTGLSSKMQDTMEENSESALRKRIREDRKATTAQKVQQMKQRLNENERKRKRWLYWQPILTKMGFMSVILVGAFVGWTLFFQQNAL

[4] = target: T4, Tyrosine-protein phosphatase non-receptor type 5 (Homo sapiens, UniProt P54829); assay: Inhibition of human PTPN5 expressed in Escherichia coli Rosetta 2 (DE3) using pNPP as substrate after 45 mins by spectrophotometric method
T4 sequence (P54829 whole entry): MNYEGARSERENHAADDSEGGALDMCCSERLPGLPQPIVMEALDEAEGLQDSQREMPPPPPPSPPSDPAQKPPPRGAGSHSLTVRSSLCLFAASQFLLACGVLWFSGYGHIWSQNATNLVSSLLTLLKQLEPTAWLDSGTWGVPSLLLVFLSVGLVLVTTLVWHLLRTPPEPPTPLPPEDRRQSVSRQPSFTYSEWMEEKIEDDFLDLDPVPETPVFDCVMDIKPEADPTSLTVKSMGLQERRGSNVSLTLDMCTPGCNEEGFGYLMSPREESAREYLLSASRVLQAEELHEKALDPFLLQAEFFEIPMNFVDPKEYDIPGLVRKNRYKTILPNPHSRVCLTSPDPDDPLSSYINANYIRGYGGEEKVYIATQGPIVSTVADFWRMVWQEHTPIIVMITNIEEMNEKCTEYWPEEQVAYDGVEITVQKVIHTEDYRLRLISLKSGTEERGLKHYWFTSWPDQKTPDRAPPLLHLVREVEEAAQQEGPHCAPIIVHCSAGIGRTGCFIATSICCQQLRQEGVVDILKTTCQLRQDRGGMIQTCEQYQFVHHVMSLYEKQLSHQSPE

[5] = tested on: Mycobacterium tuberculosis; assay: Antitubercular activity against Mycobacterium tuberculosis H37Rv after 5 days at 200 uM relative to control; type: functional; conditions: 120 h
How it was run: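 M. tuberculosis grown in liquid culture with compound at a fixed 200 μM for 5 days. Growth inhibition expressed as percent of control.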

[6] = Inhibition of refolded rhodanese (unknown origin) preincubated with Escherichia coli GroEL/GroES for 60 mins by measuring rhodanese enzyme activity followed by compound addition by Fe(SCN)3 dye based spectrometric analysis; parameters: species or system Homo sapiens
[7] = target: T5, Malate dehydrogenase, mitochondrial (Sus scrofa, UniProt P00346); assay: Inhibition of refolded pig heart mitochondrial MDH preincubated with Escherichia coli GroEL/GroES for 45 mins using sodium mesoxalate as substrate followed by compound addition and measured after 20 to 30 mins by spectrometric analysis
T5 sequence (P00346 whole entry): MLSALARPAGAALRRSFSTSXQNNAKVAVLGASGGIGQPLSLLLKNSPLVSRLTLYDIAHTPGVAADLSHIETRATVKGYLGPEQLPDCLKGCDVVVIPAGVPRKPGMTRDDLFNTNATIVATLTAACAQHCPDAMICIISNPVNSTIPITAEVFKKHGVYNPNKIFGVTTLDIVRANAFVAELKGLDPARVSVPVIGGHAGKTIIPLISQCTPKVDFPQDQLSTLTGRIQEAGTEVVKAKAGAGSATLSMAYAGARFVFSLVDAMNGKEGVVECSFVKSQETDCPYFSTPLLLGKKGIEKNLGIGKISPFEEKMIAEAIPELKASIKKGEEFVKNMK

[8] = target: HSP60/HSP10 (Homo sapiens, UniProt P10809); assay: Inhibition of human HSP60 expressed in Escherichia coli Rosetta 2(DE3)/human HSP10 expressed in Escherichia coli Rosetta 2(DE3) pLysS cells assessed as reduction in HSP60/HSP10-mediated denatured pig heart mitochondrial MDH refolding by measuring MDH enzyme activity using sodium mesoxalate as substrate after 40 to 60 mins by spectrometric analysis
Sequence of HSP60/HSP10 (P10809 whole entry): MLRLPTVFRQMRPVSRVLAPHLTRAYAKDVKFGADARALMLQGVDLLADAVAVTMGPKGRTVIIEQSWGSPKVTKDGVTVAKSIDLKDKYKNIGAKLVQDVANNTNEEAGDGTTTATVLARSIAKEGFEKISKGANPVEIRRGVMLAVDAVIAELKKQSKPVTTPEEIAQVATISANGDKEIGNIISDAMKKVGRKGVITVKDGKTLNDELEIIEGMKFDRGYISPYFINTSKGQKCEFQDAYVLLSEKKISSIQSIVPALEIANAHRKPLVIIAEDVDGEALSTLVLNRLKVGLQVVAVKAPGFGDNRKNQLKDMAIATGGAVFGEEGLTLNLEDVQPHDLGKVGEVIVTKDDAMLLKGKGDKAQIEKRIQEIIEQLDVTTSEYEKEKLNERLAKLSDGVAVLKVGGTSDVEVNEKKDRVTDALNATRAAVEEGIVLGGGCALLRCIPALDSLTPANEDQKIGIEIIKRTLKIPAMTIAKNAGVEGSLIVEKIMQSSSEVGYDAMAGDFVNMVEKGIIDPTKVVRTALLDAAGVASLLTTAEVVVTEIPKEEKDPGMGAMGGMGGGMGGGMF
Sequence of HSP60/HSP10 (P61604 whole entry, further chain): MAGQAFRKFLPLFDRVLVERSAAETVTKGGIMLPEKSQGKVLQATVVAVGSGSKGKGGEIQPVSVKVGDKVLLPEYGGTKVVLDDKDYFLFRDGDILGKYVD

[9] = Cytotoxicity against human THLE3 cells assessed as reduction in cell viability after 48 hrs by Alamar blue assay; type: cell-based
How it was run: (§1)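 Alamar Blue viability read-out. Human liver (THLE-3) and kidney (HEK 293) cells incubated with compound for 48 h. Tested in dose-response to derive CC50.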

[10] = Cytotoxicity against human HEK293 cells assessed as reduction in cell viability after 48 hrs by Alamar blue assay; type: cell-based; how it was run: as §1
[11] = tested on: Mycobacterium tuberculosis; assay: Antitubercular activity against Mycobacterium tuberculosis H37Rv after 5 days; type: functional, organism-based; conditions: 120 h

Row | Compound | IC50 [1] [µM] | IC50 [2] [µM] | IC50 [3] [µM] | IC50 [4] [µM] | inhibition at 200 µM [5] [%] | IC50 [6] [µM] | IC50 [7] [µM] | IC50 [8] [µM] | CC50 at 48 h [9] [µM] | CC50 at 48 h [10] [µM] | EC50 [11] [µM]
1 | O=S(=O)(Nc1ccc2oc(-c3ccccc3)nc2c1)c1ccc(O)cc1 | 97 | 92 | > 100 | 84 | 9 | > 100 | > 63 | 88 | > 100 | > 100 | 
2 | O=S(=O)(Nc1ccc2oc(-c3ccccc3)nc2c1)c1ccc(F)c(C(F)(F)F)c1 | 46 | 76 | 39 | 26 | 23 | > 100 | > 63 | 69 | 55 | > 100 | 
3 | Nc1ccc(S(=O)(=O)Nc2ccc(-c3nc4cc(NS(=O)(=O)c5ccc(N)cc5)ccc4o3)cc2)cc1 | 16 | 27 | 32 | 41 | 51 |  |  |  |  |  | > 200
4 | Nc1ccccc1S(=O)(=O)Nc1ccc(-c2nc3cc(NS(=O)(=O)c4ccccc4N)ccc3o2)cc1 | 17 | 34 | 25 | 51 | 58 |  |  |  |  |  | > 200
5 | N#Cc1ccccc1S(=O)(=O)Nc1ccc(-c2nc3cc(NS(=O)(=O)c4ccccc4C#N)ccc3o2)cc1 | 18 | 56 | 69 | 47 | 85 |  |  |  |  |  | 113
6 | O=S(=O)(Nc1ccc(-c2nc3cc(NS(=O)(=O)c4ccccc4Br)ccc3o2)cc1)c1ccccc1Br | 20 | 24 | 28 | 31 | 50 |  |  |  |  |  | > 200
7 | O=S(=O)(Nc1ccc(-c2nc3cc(NS(=O)(=O)c4cccc5nonc45)ccc3o2)cc1)c1cccc2nonc12 | 8.8 | 34 | 58 | 40 | 76 |  |  |  |  |  | > 200
8 | COc1ccccc1S(=O)(=O)Nc1ccc(-c2nc3ccccc3o2)cc1 | 59 | 54 | 53 | 44 | 0 | > 100 | > 63 | > 100 | > 100 | > 100 | 
9 | O=S(=O)(Nc1ccc2oc(-c3ccccc3)nc2c1)c1ccccc1O | 98 | 76 | > 100 | 68 | 18 | > 100 | > 63 | 85 | 32 | 33 | 
10 | O=S(=O)(Nc1ccc(-c2nc3cc(NS(=O)(=O)c4cccc(F)c4)ccc3o2)cc1)c1cccc(F)c1 | 13 | 36 | 32 | 31 | 48 |  |  |  |  |  | > 200
11 | CS(=O)(=O)Nc1ccc2oc(-c3ccc(NS(=O)(=O)c4ccc(Cl)s4)cc3)nc2c1 | 46 | 73 | > 100 | > 100 | 85 |  |  |  |  |  | 104
12 | N#Cc1cccc(S(=O)(=O)Nc2ccc(-c3nc4cc(NS(=O)(=O)c5cccc(C#N)c5)ccc4o3)cc2)c1 | 33 | 37 | 48 | 44 | 65 |  |  |  |  |  | > 200
13 | O=S(=O)(Nc1ccc2oc(-c3ccccc3)nc2c1)c1cccc(Cl)c1 | > 100 | 88 | 51 | > 100 | 45 | > 100 | > 63 | > 100 | 45 | 70 | 
14 | CS(=O)(=O)Nc1ccc2oc(-c3ccccc3)nc2c1 | > 100 | > 100 | > 100 | > 100 | 6 | > 100 | > 63 | > 100 | > 100 | > 100 | 
15 | COc1ccc(S(=O)(=O)Nc2ccc(-c3nc4cc(NS(=O)(=O)c5ccc(Cl)s5)ccc4o3)cc2)cc1 | 11 | 11 | 16 | 16 | 25 |  |  |  |  |  | 
16 | O=S(=O)(Nc1ccc2oc(-c3ccc(NS(=O)(=O)c4ccc(Cl)s4)cc3)nc2c1)c1ccc(Cl)c(Cl)c1 | 3.3 | 7.6 | 13 | 11 | 0 |  |  |  |  |  | 
17 | O=S(=O)(Nc1ccc(-c2nc3cc(NS(=O)(=O)c4cccc(Br)c4)ccc3o2)cc1)c1cccc(Br)c1 | 0.79 | 14 | 11 | 11 | 17 |  |  |  |  |  | 
18 | O=c1ccc2cc(S(=O)(=O)Nc3ccc4oc(-c5ccc(NS(=O)(=O)c6ccc(Cl)s6)cc5)nc4c3)ccc2o1 | 4.1 | 13 | 9.3 | 11 | 18 |  |  |  |  |  | 
19 | O=S(=O)(Nc1ccc(-c2nc3cc(NS(=O)(=O)c4ccc(Br)cc4)ccc3o2)cc1)c1ccc(Br)cc1 | 3.6 | 11 | 18 | 11 | 0 |  |  |  |  |  | 
20 | O=[N+]([O-])c1ccc(S(=O)(=O)Nc2ccc(-c3nc4cc(NS(=O)(=O)c5ccc([N+](=O)[O-])cc5)ccc4o3)cc2)cc1 | 6.2 | 27 | 28 | 18 | 0 |  |  |  |  |  | 
21 | COc1ccc(S(=O)(=O)Nc2ccc(-c3nc4cc(NS(=O)(=O)c5ccc(OC)cc5)ccc4o3)cc2)cc1 | 12 | 14 | 16 | 15 | 0 |  |  |  |  |  | 
